# From ChEMBL document CHEMBL5303300, “EUbOPEN Chemogenomics Library - Multiplex” (2023)
# Where “and” joins values, the source holds several entries; their conditions need not be identical. Equal values may be shown once.
# Tested on: Fibroblast
# Assay: Multiplex assay against human fibroblast
# Assay type: toxicity, cell-based
# Settings: number of replicates 2
# Outline: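 Hoechst33342, BioTracker Green Microtubule Cytoskeleton Dye, MitoTracker Red and Annexin V Alexa Fluor 680 were added to live cells at seeding, and imaging on a CQ1 microscope at 37°C and 5% CO2 followed compound addition. Gating by CellPathfinder machine learning separated cells into Hoechst high-intensity objects or normal cells, then normal cells into healthy, pyknosed or fragmented nuclei, then pyknosed cells into mitotic or apoptotic. Per cents of healthy-nucleus cells are reported for the tubulin, mitochondrial-mass and membrane-permeability phenotypes.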
# [1] = 12 h, 1 µM, compound concentration 1 uM
# [2] = 12 h, 10 µM, compound concentration 10 uM
# [3] = 24 h, 1 µM, compound concentration 1 uM
# [4] = 24 h, 10 µM, compound concentration 10 uM
# [5] = 48 h, 1 µM, compound concentration 1 uM
# [6] = 48 h, 10 µM, compound concentration 10 uM
smiles,measurement,setting,value
CN(C)CCN(Cc1ccc(-c2ccc(CNCCc3ccccc3)cc2)cc1)C(=O)CCC1CCCC1.Cl.Cl,Population Apoptotic (%),[1],25% and 30%
same,Population Fragmented Nuclei (%),[1],20% and 26%
same,Population Healthy Nuclei (%),[1],56% and 57%
same,Population Hoechst High Intensity Objects (%),[1],0%
same,Population Membrane Permeable-Phenotype (%),[1],3% and 4%
same,Population Mitochondria Different-Phenotype (%),[1],11% and 14%
same,Population Mitotic Cells (%),[1],74% and 69%
same,Population Normal (%),[1],100% and 99%
same,Population Pyknosed Nuclei (%),[1],22% and 16%
same,Population Tubulin-Different-Phenotype (%),[1],68% and 55%
same,Total Cell Count,[1],254 and 325
same,Population Apoptotic (%),[2],84% and 86%
same,Population Fragmented Nuclei (%),[2],4% and 8%
same,Population Healthy Nuclei (%),[2],3% and 1%
same,Population Hoechst High Intensity Objects (%),[2],2% and 0%
same,Population Mitotic Cells (%),[2],15% and 13%
same,Population Normal (%),[2],97% and 99%
same,Population Pyknosed Nuclei (%),[2],92% and 90%
same,Population Tubulin-Different-Phenotype (%),[2],50% and 100%
same,Total Cell Count,[2],199 and 160
same,Population Apoptotic (%),[3],55% and 66%
same,Population Fragmented Nuclei (%),[3],13% and 19%
same,Population Healthy Nuclei (%),[3],67% and 68%
same,Population Hoechst High Intensity Objects (%),[3],0%
same,Population Membrane Permeable-Phenotype (%),[3],3% and 1%
same,Population Mitochondria Different-Phenotype (%),[3],23% and 29%
same,Population Mitotic Cells (%),[3],44% and 33%
same,Population Normal (%),[3],99%
same,Population Pyknosed Nuclei (%),[3],18% and 11%
same,Population Tubulin-Different-Phenotype (%),[3],72% and 60%
same,Total Cell Count,[3],239 and 294
same,Population Apoptotic (%),[4],87% and 90%
same,Population Fragmented Nuclei (%),[4],6% and 12%
same,Population Healthy Nuclei (%),[4],1%
same,Population Hoechst High Intensity Objects (%),[4],1%
same,Population Membrane Permeable-Phenotype (%),[4],33%
same,Population Mitotic Cells (%),[4],12% and 9%
same,Population Normal (%),[4],98%
same,Population Pyknosed Nuclei (%),[4],92% and 85%
same,Total Cell Count,[4],199 and 156
same,Population Apoptotic (%),[5],86% and 65%
same,Population Fragmented Nuclei (%),[5],19% and 27%
same,Population Healthy Nuclei (%),[5],74% and 66%
same,Population Hoechst High Intensity Objects (%),[5],0%
same,Population Membrane Permeable-Phenotype (%),[5],1%
same,Population Mitochondria Different-Phenotype (%),[5],9% and 11%
same,Population Mitotic Cells (%),[5],13% and 35%
same,Population Normal (%),[5],100%
same,Population Pyknosed Nuclei (%),[5],5% and 6%
same,Population Tubulin-Different-Phenotype (%),[5],41% and 38%
same,Total Cell Count,[5],255 and 321
same,Population Apoptotic (%),[6],83% and 93%
same,Population Fragmented Nuclei (%),[6],12% and 22%
same,Population Healthy Nuclei (%),[6],6% and 13%
same,Population Hoechst High Intensity Objects (%),[6],0%
same,Population Membrane Permeable-Phenotype (%),[6],8% and 14%
same,Population Mitochondria Different-Phenotype (%),[6],41% and 19%
same,Population Mitotic Cells (%),[6],16% and 7%
same,Population Normal (%),[6],100%
same,Population Pyknosed Nuclei (%),[6],81% and 63%
same,Population Tubulin-Different-Phenotype (%),[6],50% and 76%
same,Total Cell Count,[6],200 and 157
CN1CCc2cc(Cl)c(O)cc2[C@@H](c2ccccc2)C1.Cl,Population Apoptotic (%),[1],46% and 55%
same,Population Fragmented Nuclei (%),[1],10% and 17%
same,Population Healthy Nuclei (%),[1],63%
same,Population Hoechst High Intensity Objects (%),[1],1% and 0%
same,Population Membrane Permeable-Phenotype (%),[1],10% and 6%
same,Population Mitochondria Different-Phenotype (%),[1],1% and 4%
same,Population Mitotic Cells (%),[1],53% and 44%
same,Population Normal (%),[1],98% and 99%
same,Population Pyknosed Nuclei (%),[1],26% and 18%
same,Population Tubulin-Different-Phenotype (%),[1],15% and 14%
same,Total Cell Count,[1],175 and 235
same,Population Apoptotic (%),[2],43% and 53%
same,Population Fragmented Nuclei (%),[2],11% and 17%
same,Population Healthy Nuclei (%),[2],71% and 78%
same,Population Hoechst High Intensity Objects (%),[2],0%
same,Population Membrane Permeable-Phenotype (%),[2],4% and 3%
same,Population Mitochondria Different-Phenotype (%),[2],3% and 4%
same,Population Mitotic Cells (%),[2],56% and 46%
same,Population Normal (%),[2],100%
same,Population Tubulin-Different-Phenotype (%),[2],21% and 12%
same,Total Cell Count,[2],244 and 283
same,Population Apoptotic (%),[3],52% and 62%
same,Population Fragmented Nuclei (%),[3],6% and 18%
same,Population Healthy Nuclei (%),[3],69% and 67%
same,Population Hoechst High Intensity Objects (%),[3],1% and 0%
same,Population Membrane Permeable-Phenotype (%),[3],12% and 7%
same,Population Mitochondria Different-Phenotype (%),[3],0% and 1%
same,Population Mitotic Cells (%),[3],47% and 37%
same,Population Normal (%),[3],98% and 100%
same,Population Pyknosed Nuclei (%),[3],23% and 14%
same,Population Tubulin-Different-Phenotype (%),[3],20% and 11%
same,Total Cell Count,[3],161 and 242
same,Population Apoptotic (%),[4],65% and 83%
same,Population Fragmented Nuclei (%),[4],16% and 21%
same,Population Healthy Nuclei (%),[4],76%
same,Population Hoechst High Intensity Objects (%),[4],0%
same,Population Membrane Permeable-Phenotype (%),[4],3% and 2%
same,Population Mitochondria Different-Phenotype (%),[4],2% and 0%
same,Population Mitotic Cells (%),[4],35% and 16%
same,Population Normal (%),[4],100%
same,Population Pyknosed Nuclei (%),[4],7% and 2%
same,Population Tubulin-Different-Phenotype (%),[4],20% and 10%
same,Total Cell Count,[4],265 and 295
same,Population Apoptotic (%),[5],53% and 75%
same,Population Fragmented Nuclei (%),[5],9% and 18%
same,Population Healthy Nuclei (%),[5],72% and 73%
same,Population Hoechst High Intensity Objects (%),[5],0%
same,Population Membrane Permeable-Phenotype (%),[5],8% and 4%
same,Population Mitochondria Different-Phenotype (%),[5],1% and 2%
same,Population Mitotic Cells (%),[5],46% and 25%
same,Population Normal (%),[5],100% and 99%
same,Population Pyknosed Nuclei (%),[5],18% and 8%
same,Population Tubulin-Different-Phenotype (%),[5],11% and 7%
same,Total Cell Count,[5],175 and 251
same,Population Apoptotic (%),[6],76% and 100%
same,Population Fragmented Nuclei (%),[6],21% and 26%
same,Population Healthy Nuclei (%),[6],73% and 72%
same,Population Hoechst High Intensity Objects (%),[6],0%
same,Population Membrane Permeable-Phenotype (%),[6],4% and 1%
same,Population Mitochondria Different-Phenotype (%),[6],0%
same,Population Mitotic Cells (%),[6],23% and 0%
same,Population Normal (%),[6],100%
same,Population Pyknosed Nuclei (%),[6],4% and 0%
same,Population Tubulin-Different-Phenotype (%),[6],12% and 3%
same,Total Cell Count,[6],292 and 324
